The values that follow come from ChEMBL document CHEMBL5038583, “Highly Potent and Selective Butyrylcholinesterase Inhibitors for Cognitive Improvement and Neuroprotection” (J Med Chem, 2021).

A short description of data set [1]: Ratio of drug concentration in brain to plasma of ICR mouse at 10 mg/kg, po measured after 1 hrs. It is filed as ADME, organism-based. Put shortly:
(§1)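 ICR mice given 10 mg/kg orally in 5% DMSO/40% PEG400/55% saline (1 mg/mL). Blood (retro-orbital) and brain collected at 30, 60, 120 and 240 min. Brain homogenized in 2 volumes PBS, extracted with ethyl acetate, dried and reconstituted in mobile phase. Plasma processed as in the rat study; LC/MS/MS. Brain/plasma ratios from exposures, AUC(B) vs AUC(P).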

Data set [2] in a line: Toxicity in ICR mouse assessed as increase in body weight administered for 14 days and measured daily. The following applies: in vivo, 15 mg/kg, 336 h.
Data set [3] is described as follows: Acute toxicity in ICR mouse assessed as abnormal behaviour at 1 g/kg, ig administered […]. The following applies: in vivo, po, 1000 mg/kg. Put shortly:
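Single dose of 1 g/kg given intragastrically on day 1 to overnight-fasted mice (15−18 g), suspended in 5% DMSO, 40% PEG 400, 55% saline. Male and female groups (n = 9), with vehicle controls. Death, daily behaviour and body mass followed over the next 2 weeks.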

Data set [4] in a line: Ratio of drug concentration in brain to plasma of ICR mouse at 10 mg/kg, po measured after 4 hrs. In kind it is ADME, organism-based. Put shortly: as §1
Data set [5] in a line: Hepatotoxicity in ICR mouse assessed as change in alanine aminotransferase activity at 1 g/kg, ig administered daily for 14 days measured upto 36 hrs post-administration. Conditions: in vivo, po, 1000 mg/kg, 336 h, time 14 day. In kind it is toxicity. Put shortly: (§2)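 Heparinized serum from ICR mice taken at 8, 22 and 36 h after oral compound or saline control; AST and ALT activities measured.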

A short description of data set [6]: Half life in overnight fasted Sprague-Dawley rat at 10 mg/kg, iv measured upto 1440 mins by LC/MS/MS analysis. Conditions: in vivo. In kind it is ADME, organism-based. Put shortly:
(§3)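 Male SD rats (180−220 g), n = 8 per route, fasted overnight with water available. Single 10 mg/kg dose p.o. or i.v. in DMSO/PEG400/saline (10:80:10). Retro-orbital blood taken into heparinized tubes at 1–1440 min. Plasma precipitated with methanol containing theophylline internal standard, then LC/MS/MS against a blank-plasma standard curve. Parameters from noncompartmental extravascular analysis; mean ± SD.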

The nature of data set [7]: Half life in overnight fasted Sprague-Dawley rat at 10 mg/kg, po measured upto 1440 mins by LC/MS/MS analysis. In kind it is ADME, organism-based. The following applies: in vivo. Put shortly: as §3
Data set [8] in a line: Hepatotoxicity in ICR mouse assessed as change in aspartate aminotransferase activity at 1 g/kg, ig administered daily for 14 days measured upto 36 hrs post-administration. It is filed as toxicity. Conditions: in vivo, po, 1000 mg/kg, 336 h, time 14 day. Put shortly:
as §2

The nature of data set [9]: Cmax in ICR mouse brain at 10 mg/kg, po measured upto 240 mins. It is filed as ADME, organism-based. Details: route oral, dose 10 mg/kg, time <=240. Put shortly:
as §1

Regarding `Nc1nonc1-c1nc2ccccc2n1CC(=O)Nc1cnc2ccccc2c1`, in data set [1], the Kp – broadly, the ratio of the level in a tissue or fluid to that in plasma or blood – at 1 h came to 5.05. The Activity result in [2] is given as “Toxic”; in [3] it was “Non-Toxic”; in data set [5], “Non-Toxic”; in data set [8], “Non-Toxic”. Besides, the Kp at 4 h in data set [4] is 1.54. The half-life (in general, the time needed for the level to fall by half in the phase considered) is 8.87 h in [6] and 5.47 h in [7]. The Cmax (in general, the maximum level reached in the sampled fluid or tissue) in [9] was 12.1 ng/mL.
